Laboratory results published in ChEMBL document CHEMBL5674884, “Ezh2 inhibition in Kras-driven lung cancer amplifies inflammation and associated vulnerabilities” (J Exp Med, 2018).
Activity calls are given as the source filed them.

What was measured:
[1] = molecular target: Histone-lysine N-methyltransferase EZH2 (Mus musculus) (UniProt Q61188); test: Inhibition of Ezh2 in mouse NSCLC cells infected with dox-inducible EZH2 shRNA assessed vinculin expression at 100 nM in presence of […] by immunoblot analysis; assay type: cell-based
NSCLC [2] = test: Antiproliferative activity in mouse NSCLC cell expressing Kras G12D/+ assessed reduction in cell viability at 100 nM; assay type: functional, cell-based
Method in brief: (§1)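 Kras G12D/+;Trp53-/- cells treated with 100 nM GSK343 or GSK669 for 5 d, with or without dox, then replated at 250 or 500 cells per well for colony formation under continued treatment. Cell numbers taken relative to controls; colony size quantified automatically. Three independent experiments.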

NSCLC [3] = test: Induction of cell cycle arrest in mouse NSCLC cell infected with dox-inducible EZH2 shRNA assessed as accumulation of cells at G0/G1 phase at 100 nM in presence of […] by FACS analysis; assay type: functional, cell-based
Method in brief: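 Kras G12D/+;Trp53-/- cells carrying dox-inducible EZH2 shRNA treated with or without dox and 100 nM GSK343 for 3 d. Cells then pulsed 45 min with 10 uM BrdU and stained with anti-BrdU-FITC and propidium iodide (5 ug/ml) with RNaseA, then analyzed by FACS. Three independent experiments; Student's t test.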

[4] = molecular target: Histone-lysine N-methyltransferase EZH2 (Mus musculus) (UniProt Q61188); test: Inhibition of Ezh2 in mouse NSCLC cells at 100 nM in presence of […] by immunoblot analysis; assay type: cell-based
[5] = molecular target: Histone-lysine N-methyltransferase EZH2 (Mus musculus) (UniProt Q61188); test: Inhibition of Ezh2 in mouse NSCLC cells expressing Kras G12D/+ assessed down-regulation of H3K27me3 level at 100 nM for 120 hrs by Immunoblot analysis; assay type: cell-based
NSCLC [6] = test: Inhibition of colony formation in mouse NSCLC cell expressing Kras G12D/+ at 100 nM; assay type: functional, cell-based; method in brief: as §1
[7] = molecular target: Histone-lysine N-methyltransferase EZH2 (Mus musculus) (UniProt Q61188); test: Inhibition of Ezh2 in mouse NSCLC cells co-cultured with Raw264.7 cells assessed as H3K27ac level by qRT-PCR analysis; assay type: cell-based
NSCLC [8] = test: Antitumor activity against Kras G12D/+ expressing mouse NSCLC cells xenografted in BALB/c nude mouse assessed as reduction in tumor burden at 50 mg/kg, iv for 30 days; assay type: functional, organism-based; settings: time 30.0 day
[9] = molecular target: Histone-lysine N-methyltransferase EZH2 (Mus musculus) (UniProt Q61188); test: In vivo inhibition of Ezh2 in BALB/c nude mouse xenografted with KrasG12D/+ expressing NSCLC cells (unknown origin) assessed as upregulation of H3K27ac at 50 mg/kg, iv by qRT-PCR analysis; assay type: functional, organism-based
NSCLC [10] = test: Anti-tumor activity against Kras G12D/+ expressing mouse NSCLC cells xenografted in BALB/c nude mouse assessed as decrease in frequency distribution of lesions at 50 mg/kg, iv for 30 days; assay type: functional, organism-based; settings: time 30.0 day
[11] = molecular target: Histone-lysine N-methyltransferase EZH2 (Mus musculus) (UniProt Q61188); test: In vivo inhibition of Ezh2 in BALB/c nude mouse expressing KrasG12D/+ assessed as Erk1/2 phosphorylation at 50 mg/kg, iv in the presence of BTZ/NM by IHC staining; assay type: functional, organism-based
Method in brief: (§2)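 Tumors from mice given daily GSK126/vehicle then alternating BTZ/NM, stained by IHC (n = 3 animals). Lung area divided into equal fields; ten fields per animal counted automatically for immunoreactive cells.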

[12] = molecular target: Histone-lysine N-methyltransferase EZH2 (Mus musculus) (UniProt Q61188); test: In vivo inhibition of Ezh2 in BALB/c nude mouse expressing KrasG12D/+ assessed as Caspase-3 cleavage expression at 50 mg/kg, iv in the presence of BTZ/NM by Immunoblot analysis; assay type: functional, organism-based
Method in brief: (§3)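 Mice with Kras G12D/+;Trp53-/- lung grafts given GSK126 or vehicle, randomized after 15 d to one maximum tolerated dose of BTZ and NM, and sacrificed 20 h later. Tumor lysates in RIPA with protease/phosphatase inhibitors, equal protein run on 4-12% Bis-Tris gels and immunoblotted with ECL detection for phospho-Akt, cleaved Parp1 and cleaved caspase-3.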

[13] = molecular target: Histone-lysine N-methyltransferase EZH2 (Homo sapiens) (UniProt Q15910); test: Inhibition of Ezh2 in human A549 cells assessed as p65 phosphorylation by Immunoblot analysis; assay type: cell-based
Method in brief: (§4)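 A549, H1944 and H2122 cells treated continuously 5 d with GSK126 or vehicle, then replated at low confluence. Whole-cell RIPA extracts immunoblotted for phospho-p65 (S536) and total p65.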

[14] = molecular target: Histone-lysine N-methyltransferase EZH2 (Mus musculus) (UniProt Q61188); test: In vivo inhibition of Ezh2 in BALB/c nude mouse expressing KrasG12D/+ assessed as increased survival rate at day 21 at 50 mg/kg, iv in the presence of BTZ/NM; assay type: functional, organism-based
Method in brief: (§5)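 Nude mice with tail-vein Kras G12D/+;Trp53-/- grafts dosed daily with GSK126 or vehicle from day 4 (n = 7/6). BTZ and NM then given on alternating days from day 19: BTZ 0.8 mg/kg on day one, 0.2 mg/kg plus NM 5 mg/kg on day two. Luciferase imaging analyzed by two-way ANOVA; survival recorded to humane endpoint.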

[15] = molecular target: Histone-lysine N-methyltransferase EZH2 (Mus musculus) (UniProt Q61188); test: In vivo inhibition of Ezh2 in BALB/c nude mouse xenografted with KrasG12D/+ expressing NSCLC cells (unknown origin) assessed as upregulation of H3K27ac at 50 mg/kg, iv by IHC analysis; assay type: functional, organism-based
NSCLC [16] = test: Upregulation of Cxcr4 gene in mouse NSCLC cells expressing KrasG12D/+; assay type: functional, cell-based
NSCLC [17] = test: Antiinflammatory activity in […] EZH2 inhibited mouse NSCLC cells xenografted in BALB/C mouse assessed as upregulation of NF-kappaB pathway at 50 mg/kg, iv for 10 days; assay type: functional, organism-based; settings: time 10.0 day
Method in brief: (§6)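 Tail vein grafts of Kras G12D/+;Trp53-/- cells in nude mice, treated daily with 50 mg/kg GSK126 for 10 d (n = 4) or to humane endpoint (n = 3), or vehicle (n = 2). GFP+ tumor cells sorted by FACS, RNA-seq run, fold change taken over vehicle, and pathway activity inferred by PROGENy scoring.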

[18] = molecular target: Histone-lysine N-methyltransferase EZH2 (Homo sapiens) (UniProt Q15910); test: Inhibition of Ezh2 in human A549 cells assessed as enhanced NF- kappa B activity; assay type: cell-based
Method in brief: (§7)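 A549 cells carrying an NF-kB-responsive element/minimal TA promoter luciferase reporter, pretreated with GSK126 or vehicle. Stimulated with TNF-a for 3 h, or continuously with TNF-a or LPS over 16 h. Luminescence read on plate reader; two-way ANOVA; three independent experiments.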

[19] = molecular target: Histone-lysine N-methyltransferase EZH2 (Mus musculus) (UniProt Q61188); test: In vivo inhibition of Ezh2 in BALB/c nude mouse expressing Kras G12D/+ assessed as reduction of Akt phosphorylation at 50 mg/kg, iv by immunoblotting analysis; assay type: functional, organism-based; method in brief: as §3
[20] = molecular target: Histone-lysine N-methyltransferase EZH2 (Mus musculus) (UniProt Q61188); test: In vivo inhibition of Ezh2 in BALB/c nude mouse expressing KrasG12D/+ assessed as cleaved Caspase-3 at 50 mg/kg, iv in the presence of BTZ/NM by IHC staining; assay type: functional, organism-based; method in brief: as §2
[21] = molecular target: Histone-lysine N-methyltransferase EZH2 (Homo sapiens) (UniProt Q15910); test: Inhibition of Ezh2 in human NCI-H1944 cells assessed as p65 phosphorylation by Immunoblot analysis; assay type: cell-based; method in brief: as §4
NSCLC [22] = test: Antitumor activity against Kras G12D/+ expressing mouse NSCLC cells xenografted in BALB/c nude mouse assessed as reduction in lung adenoma formation at 50 mg/kg, iv for 12 days by H&E staining analysis; assay type: functional, organism-based; settings: time 12.0 day
[23] = molecular target: Histone-lysine N-methyltransferase EZH2 (Homo sapiens) (UniProt Q15910); test: Inhibition of Ezh2 in LPS stimulated human A549 cells assessed as enhanced NF- kappa B activity; assay type: cell-based; method in brief: as §7
[24] = molecular target: Histone-lysine N-methyltransferase EZH2 (Homo sapiens) (UniProt Q15910); test: Inhibition of Ezh2 in human NCI-H2122 cells assessed as p65 phosphorylation by Immunoblot analysis; assay type: cell-based; method in brief: as §4
[25] = molecular target: Histone-lysine N-methyltransferase EZH2 (Mus musculus) (UniProt Q61188); test: In vivo inhibition of Ezh2 in BALB/c nude mouse expressing KrasG12D/+ assessed as Parp1 expression at 50 mg/kg, iv in the presence of BTZ/NM by Immunoblot analysis; assay type: functional, organism-based; method in brief: as §3
[26] = molecular target: Histone-lysine N-methyltransferase EZH2 (Mus musculus) (UniProt Q61188); test: In vivo inhibition of EZH2 in BALB/c nude mouse xenografted with Kras G12D/+ NSCLC cells (unknown origin) assessed as H3K27me3 level at 50 mg/kg, iv for 30 days by IHC analysis; assay type: functional, organism-based; settings: time 30.0 day
[27] = molecular target: Histone-lysine N-methyltransferase EZH2 (Mus musculus) (UniProt Q61188); test: In vivo inhibition of Ezh2 in BALB/c nude mouse xenografted with KrasG12D/+ expressing NSCLC cells (unknown origin) assessed as upregulation of H3K27me3 at 50 mg/kg, iv by IHC analysis; assay type: functional, organism-based
NSCLC [28] = test: Anti-tumor activity against Ezh2i knockdown NSCLC cells (unknown origin) xenografted in BALB/c nude mouse assessed as increase in lifespan at 50 mg/kg, iv measured for 30 days; assay type: functional, organism-based; settings: time 30.0 day
NSCLC [29] = test: Antitumor activity against KrasG12D/+ expressing mouse NSCLC cells xenografted in BALB/c nude mouse assessed as reduced tumor growth at 50 mg/kg, iv in the presence of BTZ/NM; assay type: functional, organism-based; method in brief: as §5
NSCLC [30] = test: Antitumor activity in KrasG12D/+ harbouring mouse NSCLC cells xenografted in BALB/c nude mouse assessed as reduced tumor progression; assay type: functional; settings: dose 50.0 mg/kg, route iv
[31] = molecular target: Histone-lysine N-methyltransferase EZH2 (Mus musculus) (UniProt Q61188); test: In vivo inhibition of Ezh2 in BALB/c nude mouse expressing Kras G12D/+ assessed as Erk1/2 expression level at 50 mg/kg, iv by immunoblotting analysis; assay type: functional, organism-based
NSCLC [32] = test: Antiinflammatory activity in […] EZH2 inhibited mouse NSCLC cells xenografted in BALB/C mouse assessed as upregulation of JAK/STAT pathway at 50 mg/kg, iv for 10 days; assay type: functional, organism-based; settings: time 10.0 day; method in brief: as §6
[33] = molecular target: Histone-lysine N-methyltransferase EZH2 (Homo sapiens) (UniProt Q15910); test: Inhibition of Ezh2 in TNF-alpha stimulated human A549 cells assessed as enhanced NF- kappa B activity; assay type: cell-based; method in brief: as §7
[34] = molecular target: Histone-lysine N-methyltransferase EZH2 (Mus musculus) (UniProt Q61188); test: In vivo inhibition of Ezh2 in BALB/c nude mouse expressing Kras G12D/+ assessed as Erk1/2 expression level at 50 mg/kg, iv by IHC staining; assay type: functional, organism-based; method in brief: as §2
NSCLC [35] = test: Antitumor activity against KrasG12D/+ expressing mouse NSCLC cells xenografted in BALB/c nude mouse assessed as reduced cell proliferation at 50 mg/kg, iv in the presence of BTZ/NM; assay type: functional, organism-based; method in brief: as §2
NSCLC [36] = test: Antiinflammatory activity in […] EZH2 inhibited mouse NSCLC cells xenografted in BALB/C mouse assessed as upregulation of TNF-alpha pathway at 50 mg/kg, iv for 10 days; assay type: functional, organism-based; settings: time 10.0 day; method in brief: as §6
NSCLC [37] = test: Antitumor activity against KrasG12D/+ expressing mouse NSCLC cells xenografted in BALB/c nude mouse assessed as increase in survival rate at 50 mg/kg, iv in the presence of BTZ/NM; assay type: functional, organism-based; method in brief: as §5
[38] = molecular target: Histone-lysine N-methyltransferase EZH2 (Mus musculus) (UniProt Q61188); test: In vivo inhibition of Ezh2 in BALB/c nude mouse expressing KrasG12D/+ assessed as phospho-Akt expression at 50 mg/kg, iv in the presence of BTZ/NM by Immunoblot analysis; assay type: functional, organism-based; method in brief: as §3

Sequence of Histone-lysine N-methyltransferase EZH2 (Mus musculus) (Q61188 whole entry): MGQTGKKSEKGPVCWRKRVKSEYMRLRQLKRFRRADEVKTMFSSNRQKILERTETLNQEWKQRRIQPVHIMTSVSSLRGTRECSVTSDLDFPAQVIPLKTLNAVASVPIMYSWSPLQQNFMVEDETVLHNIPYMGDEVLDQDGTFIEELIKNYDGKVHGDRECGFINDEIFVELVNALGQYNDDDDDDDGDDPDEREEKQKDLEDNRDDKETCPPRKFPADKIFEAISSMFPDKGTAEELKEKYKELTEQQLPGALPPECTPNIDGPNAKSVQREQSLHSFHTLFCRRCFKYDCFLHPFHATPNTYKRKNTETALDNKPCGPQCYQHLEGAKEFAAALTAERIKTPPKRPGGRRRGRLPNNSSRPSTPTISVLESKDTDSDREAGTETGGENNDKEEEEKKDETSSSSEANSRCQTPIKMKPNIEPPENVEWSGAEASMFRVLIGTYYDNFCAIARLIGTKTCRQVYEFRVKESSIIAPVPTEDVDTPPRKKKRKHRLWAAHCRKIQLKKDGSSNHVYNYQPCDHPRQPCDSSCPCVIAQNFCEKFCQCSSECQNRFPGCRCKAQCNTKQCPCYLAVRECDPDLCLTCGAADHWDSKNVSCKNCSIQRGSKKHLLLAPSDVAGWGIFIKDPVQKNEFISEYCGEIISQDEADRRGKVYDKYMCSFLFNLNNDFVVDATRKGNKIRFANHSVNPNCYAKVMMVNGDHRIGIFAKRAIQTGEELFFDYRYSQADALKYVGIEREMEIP
Sequence of Histone-lysine N-methyltransferase EZH2 (Homo sapiens) (Q15910 whole entry, looked up): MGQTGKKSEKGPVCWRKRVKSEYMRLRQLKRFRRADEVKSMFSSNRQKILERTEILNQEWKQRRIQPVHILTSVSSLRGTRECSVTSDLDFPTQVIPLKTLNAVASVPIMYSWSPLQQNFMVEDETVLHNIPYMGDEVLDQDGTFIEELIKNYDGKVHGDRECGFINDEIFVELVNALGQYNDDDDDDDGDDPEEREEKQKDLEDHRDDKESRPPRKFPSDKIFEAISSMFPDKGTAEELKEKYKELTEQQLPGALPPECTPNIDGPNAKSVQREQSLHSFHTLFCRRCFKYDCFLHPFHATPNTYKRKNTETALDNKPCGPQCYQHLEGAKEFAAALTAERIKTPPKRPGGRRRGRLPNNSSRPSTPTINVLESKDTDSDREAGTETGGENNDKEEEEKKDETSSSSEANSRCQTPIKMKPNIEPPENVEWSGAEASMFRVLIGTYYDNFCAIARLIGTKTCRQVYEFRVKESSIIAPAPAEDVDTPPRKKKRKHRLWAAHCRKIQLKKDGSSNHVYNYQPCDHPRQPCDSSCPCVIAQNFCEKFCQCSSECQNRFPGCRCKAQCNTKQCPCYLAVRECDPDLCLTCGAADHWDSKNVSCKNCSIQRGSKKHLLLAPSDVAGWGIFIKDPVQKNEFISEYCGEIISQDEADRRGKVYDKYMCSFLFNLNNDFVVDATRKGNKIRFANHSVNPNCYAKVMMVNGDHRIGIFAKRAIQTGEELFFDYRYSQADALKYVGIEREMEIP

CCCc1cc(C)[nH]c(=O)c1CNC(=O)c1cc(-c2ccnc(N3CCN(C)CC3)c2)cc2c1cnn2C(C)C
active: inhibition [1] | Activity (NSCLC [2]) | Activity (NSCLC [3]) | inhibition [4] | inhibition [5] | inhibition (NSCLC [6])

CC[C@H](C)n1cc(C)c2c(C(=O)NCc3c(C)cc(C)[nH]c3=O)cc(-c3ccc(N4CCNCC4)nc3)cc21
active: inhibition [7] | Activity (NSCLC [8]) | inhibition [9] | Activity (NSCLC [10]) | inhibition [11] | inhibition [12] | inhibition [13] | inhibition [14] | inhibition [15] | Activity (NSCLC [16]) | Activity (NSCLC [17]) | inhibition [18] | inhibition [19] | inhibition [20] | inhibition [21] | Activity (NSCLC [22]) | inhibition [23] | inhibition [24] | inhibition [25] | inhibition [26] | inhibition [27] | Activity (NSCLC [28]) | Activity (NSCLC [29]) | Activity (NSCLC [30]) | inhibition [31] | Activity (NSCLC [32]) | inhibition [33] | inhibition [34] | Activity (NSCLC [35]) | Activity (NSCLC [36]) | Activity (NSCLC [37]) | inhibition [38]
